Experimental data pooled from the literature.
Lines come from different studies, so protocols differ.
MTOR: Serine/threonine-protein kinase mTOR (MTOR, Homo sapiens, UniProt P42345)
HSP90B1: Endoplasmin (HSP90B1, Canis lupus familiaris, UniProt P41148)
SMARCA2 bromodomain: SWI/SNF-related matrix-associated actin-dependent regulator of chromatin subfamily A member 2, bromodomain (SMARCA2, Homo sapiens, UniProt P51531)

Compound | target | test | setting | Kd [nM]
CCC(=O)N1CCC(C(=O)NCC(=O)N2CCN(c3nc(-c4cnc(N)nc4C(F)F)nc(N4CCOCC4)n3)CC2)CC1 | MTOR | binding, competition with immobilised ligand |  | 33
COC(=O)c1c(O)cc(O)c(Cl)c1CCC(=O)Nc1ccccn1 | HSP90B1 | ligand displacement, FP |  | 820
COc1cc2c(Nc3ccc(NC(=O)c4ccccc4)cc3)ncnc2cc1OCCCN1CCOCC1 | Epidermal growth factor receptor (EGFR, Homo sapiens, UniProt P00533) | binding |  | > 10000
Cc1ncsc1-c1ccc(CNC(=O)[C@@H]2C[C@H](O)CN2C(=O)[C@@H](NC(=O)C2(F)CC2)C(C)(C)C)c(OCCc2ccc(CN3CCN(c4cc(-c5ccccc5O)nnc4N)CC3)cc2)c1 | SMARCA2 bromodomain | binding, SPR |  | 1200
c1cncc(-c2cccc(Nc3nccc(NC4CCCCC4)n3)c2)c1 | Non-receptor tyrosine-protein kinase TYK2, JH2 (TYK2, Homo sapiens, UniProt P29597) | binding, competition with immobilised ligand |  | 740
O=C1OC2(c3ccc(O)cc3Oc3cc(O)ccc32)c2ccccc21 | Lysozyme C (LYZ, Gallus gallus, UniProt P00698) | binding, fluorescence |  | 3800
NCCS(=O)(=O)O | Cyclin-dependent kinase 6 (CDK6, Homo sapiens, UniProt Q00534) | binding |  | 143
CCC(=O)N1CCC(C(=O)N(C)CC(=O)N2CCN(c3nc(-c4cnc(N)nc4C(F)F)nc(N4CCOCC4)n3)CC2)CC1 | MTOR | binding, competition with immobilised ligand |  | 54
COC(=O)c1c(O)cc(O)c(Cl)c1CCC(=O)Nc1nncs1 | HSP90B1 | ligand displacement, FP |  | 1540
Cc1ncsc1-c1ccc(CNC(=O)[C@@H]2C[C@@H](O)CN2C(=O)[C@@H](NC(=O)C2(F)CC2)C(C)(C)C)c(OCCOc2ccc(CN3CCN(c4cc(-c5ccccc5O)nnc4N)CC3)cc2)c1 | SMARCA2 bromodomain | binding, SPR |  | 1800
Cc1cc2nc3c(=O)[nH]c(=O)nc-3n(C[C@H](O)[C@H](O)[C@H](O)COP(=O)(O)OP(=O)(O)OC[C@H]3O[C@@H](n4cnc5c(N)ncnc54)[C@H](O)[C@@H]3O)c2cc1C | Heterogeneous nuclear ribonucleoprotein H (Homo sapiens, UniProt P31943) | binding | lysate | 53
COC(=O)c1c(O)cc(O)c(Cl)c1CCC(=O)Nc1cccc(Cl)c1 | HSP90B1 | ligand displacement, FP |  | 6420
C=CC(=O)N1CCC(C(=O)N(C)CC(=O)N2CCN(c3nc(-c4cnc(N)nc4C(F)F)nc(N4CCOCC4)n3)CC2)CC1 | MTOR | binding, competition with immobilised ligand |  | 26
COC(=O)c1c(O)cc(O)c(Cl)c1CCC(=O)Nc1ccccc1 | HSP90B1 | ligand displacement, FP |  | 20500
O=P(O)(O)O[C@H]1[C@H](O)[C@@H](OP(=O)(O)O)[C@H](OP(=O)(O)O)[C@@H](OP(=O)(O)O)[C@H]1O | PREX1 (Homo sapiens, UniProt Q8TCU6) | binding, ITC |  | 440
N=c1ccc2c(-c3ccc(C(=O)NCCCCCCn4cc(CCCC(=O)Nc5nc6ccc(Cl)cc6c6nc(-c7ccco7)nn56)nn4)cc3C(=O)O)c3ccc(N)c(S(=O)(=O)O)c3oc-2c1S(=O)(=O)O | Adenosine receptor A3 (ADORA3, Homo sapiens, UniProt P0DMS8) | binding, flow cytometry |  | 5.15
